Results: paper PMC10076185 (Experimental eye research, 2023)

What was measured:
Test in all cases: SPR, protein immobilised by amine coupling, OneStep injection
Format in all cases: binding
Human IRBP = Human IRBP (Homo sapiens, UniProt P10745)
GSTP1 = GSTP1 (Homo sapiens, UniProt P09211)
How it was run: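 Human GSTP1 was expressed in E. coli and purified in-house, then amine-coupled to a carboxyl chip with an unmodified reference surface. Test compound in 100% DMSO was diluted to 1–100 µM in running buffer (10 mM PBS, 0.1% polyvinylpyrrolidone, 5% DMSO, pH 7.4) and injected as a Taylor-dispersion gradient, three times per concentration, at 25 °C. Sensorgrams were double-referenced with buffer blanks, and equilibrium binding constants were fitted.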

Apo-D = Apo-D (Homo sapiens, UniProt P05090)
Apo-D, sequence (P05090 21-189): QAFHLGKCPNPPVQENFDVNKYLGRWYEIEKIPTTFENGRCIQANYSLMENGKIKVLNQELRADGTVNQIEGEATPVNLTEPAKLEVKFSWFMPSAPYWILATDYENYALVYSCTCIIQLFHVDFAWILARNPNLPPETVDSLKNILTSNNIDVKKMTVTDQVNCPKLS
How it was run: (§1)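 Recombinant human proteins from commercial sources were amine-coupled to a carboxyl sensor chip beside an unmodified reference surface. Test compound in 100% DMSO was diluted to 1–100 µM in running buffer (10 mM PBS, 0.1% polyvinylpyrrolidone, 5% DMSO, pH 7.4) and given as a Taylor-dispersion gradient, three injections each, at 25 °C and 10 Hz. Sensorgrams were zeroed and double-referenced against buffer blanks, and equilibrium constants were fitted.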

Apo-AI = Apo-AI (Homo sapiens, UniProt P02647)
Apo-AI, sequence (P02647 25-267): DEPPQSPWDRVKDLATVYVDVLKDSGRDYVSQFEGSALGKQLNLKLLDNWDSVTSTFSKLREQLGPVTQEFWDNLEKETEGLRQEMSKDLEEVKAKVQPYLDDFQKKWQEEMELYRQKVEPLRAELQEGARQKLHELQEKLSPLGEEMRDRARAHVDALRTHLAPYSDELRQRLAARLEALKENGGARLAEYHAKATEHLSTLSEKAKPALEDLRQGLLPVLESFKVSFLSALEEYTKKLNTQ

Apo-M = Apo-M (Homo sapiens, UniProt O95445)
Apo-M, sequence (O95445 whole entry): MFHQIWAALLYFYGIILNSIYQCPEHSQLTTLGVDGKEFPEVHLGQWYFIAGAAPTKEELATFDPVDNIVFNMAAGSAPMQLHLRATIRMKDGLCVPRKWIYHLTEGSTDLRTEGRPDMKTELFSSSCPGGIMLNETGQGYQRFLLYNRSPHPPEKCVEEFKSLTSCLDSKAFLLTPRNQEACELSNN
How it was run: as §1

Apo-E = Apo-E (Homo sapiens, UniProt P02649)
Apo-E, sequence (P02649 19-317): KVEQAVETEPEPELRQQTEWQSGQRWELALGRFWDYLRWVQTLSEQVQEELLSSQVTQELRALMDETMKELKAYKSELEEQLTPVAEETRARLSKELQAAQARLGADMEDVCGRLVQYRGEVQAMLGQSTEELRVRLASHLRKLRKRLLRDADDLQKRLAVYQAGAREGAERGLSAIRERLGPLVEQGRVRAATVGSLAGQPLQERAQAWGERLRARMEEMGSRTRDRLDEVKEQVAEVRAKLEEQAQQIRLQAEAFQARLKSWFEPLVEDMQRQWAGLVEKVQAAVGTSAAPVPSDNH
How it was run: as §1

Apo-AII = Apo-AII (Homo sapiens, UniProt P02652)
Apo-AII, sequence (P02652 24-100): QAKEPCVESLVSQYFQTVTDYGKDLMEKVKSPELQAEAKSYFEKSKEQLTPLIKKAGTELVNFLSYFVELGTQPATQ
How it was run: as §1

GSTP1, sequence (P09211 2-210): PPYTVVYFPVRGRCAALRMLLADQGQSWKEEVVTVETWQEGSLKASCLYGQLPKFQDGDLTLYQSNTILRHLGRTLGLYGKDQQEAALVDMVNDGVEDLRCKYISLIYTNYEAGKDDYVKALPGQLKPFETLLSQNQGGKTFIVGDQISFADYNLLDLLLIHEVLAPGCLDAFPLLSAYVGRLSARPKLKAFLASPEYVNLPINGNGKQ
Human IRBP, sequence (P10745 18-1247): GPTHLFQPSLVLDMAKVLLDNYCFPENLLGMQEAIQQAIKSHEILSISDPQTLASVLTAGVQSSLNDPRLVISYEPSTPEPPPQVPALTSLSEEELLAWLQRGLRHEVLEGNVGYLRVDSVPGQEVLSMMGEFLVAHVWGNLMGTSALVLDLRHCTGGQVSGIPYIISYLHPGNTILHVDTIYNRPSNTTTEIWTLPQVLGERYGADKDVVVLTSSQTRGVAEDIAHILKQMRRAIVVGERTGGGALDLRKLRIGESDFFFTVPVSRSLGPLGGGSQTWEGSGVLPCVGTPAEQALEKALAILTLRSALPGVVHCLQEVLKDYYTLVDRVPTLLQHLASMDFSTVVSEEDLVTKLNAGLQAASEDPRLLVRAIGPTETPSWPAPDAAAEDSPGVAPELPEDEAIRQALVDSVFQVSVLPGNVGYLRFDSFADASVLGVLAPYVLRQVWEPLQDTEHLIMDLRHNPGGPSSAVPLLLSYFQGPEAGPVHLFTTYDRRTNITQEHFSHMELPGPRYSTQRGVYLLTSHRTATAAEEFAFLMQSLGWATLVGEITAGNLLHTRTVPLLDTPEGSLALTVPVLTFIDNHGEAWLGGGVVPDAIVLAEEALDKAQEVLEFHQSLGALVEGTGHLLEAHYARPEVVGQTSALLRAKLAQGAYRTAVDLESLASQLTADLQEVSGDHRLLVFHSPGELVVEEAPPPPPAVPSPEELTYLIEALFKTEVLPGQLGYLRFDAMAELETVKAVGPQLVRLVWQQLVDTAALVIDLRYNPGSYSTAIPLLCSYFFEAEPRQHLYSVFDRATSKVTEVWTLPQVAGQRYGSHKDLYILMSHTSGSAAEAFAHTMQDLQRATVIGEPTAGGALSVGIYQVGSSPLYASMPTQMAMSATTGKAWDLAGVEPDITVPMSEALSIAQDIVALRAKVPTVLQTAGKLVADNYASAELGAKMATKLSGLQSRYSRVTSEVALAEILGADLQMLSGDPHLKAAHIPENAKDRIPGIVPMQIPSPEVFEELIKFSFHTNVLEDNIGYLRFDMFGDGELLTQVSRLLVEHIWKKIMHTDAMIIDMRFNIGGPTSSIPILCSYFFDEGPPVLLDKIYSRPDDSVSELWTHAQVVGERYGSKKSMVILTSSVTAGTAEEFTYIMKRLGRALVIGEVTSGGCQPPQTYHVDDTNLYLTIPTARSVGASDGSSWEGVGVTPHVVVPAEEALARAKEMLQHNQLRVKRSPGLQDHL

| SMILES | Kd (Human IRBP) | Kd (GSTP1) | Kd (Apo-D) | Kd (Apo-AI) | Kd (Apo-M) | Kd (Apo-E) | Kd (Apo-AII) |
| --- | --- | --- | --- | --- | --- | --- | --- |
| CC1=C(/C=C/C(C)=C/C=C/C(C)=C/C=C/C=C(C)/C=C/C=C(C)/C=C/C2=C(C)C(=O)[C@@H](O)CC2(C)C)C(C)(C)C[C@H](O)C1=O [Astaxanthin] | 1640 ± 60 nM | 150 ± 20 nM |  |  |  |  |  |
| CC1=C[C@H](O)CC(C)(C)[C@H]1/C=C/C(C)=C/C=C/C(C)=C/C=C/C=C(C)/C=C/C=C(C)/C=C/C1=C(C)C[C@@H](O)CC1(C)C [Lutein] | 1060 ± 200 nM |  | 84000 ± 1000 nM | 12100 nM | 35000 ± 1000 nM | 21000 ± 1000 nM | 6100 ± 300 nM |
| CC1=C(/C=C/C(C)=C/C=C/C(C)=C/C=C/C=C(C)/C=C/C=C(C)/C=C/C2=C(C)C[C@@H](O)CC2(C)C)C(C)(C)C[C@H](O)C1 [Zeaxanthin] | 1640 ± 500 nM | 53 ± 10 nM | 68200 nM | 5620 nM | 81000 ± 9000 nM | 9250 nM | 1840 ± 90 nM |
| CC1=C(/C=C/C(C)=C/C=C/C(C)=C/C=C/C=C(C)/C=C/C=C(C)/C=C/C2=C(C)C[C@H](O)CC2(C)C)C(C)(C)C[C@H](O)C1 [meso-Zeaxanthin] | 1850 ± 300 nM | 55 ± 30 nM | 45600 nM | 7900 ± 200 nM | 35400 ± 800 nM | 6220 nM | 1600 ± 700 nM |
| CC1=C(/C=C/C(C)=C/C=C/C(C)=C/C=C/C=C(C)/C=C/C=C(C)/C=C/C2=C(C)CCCC2(C)C)C(C)(C)CCC1 [β-Carotene] | 920 ± 100 nM |  | 10 nM | 330 ± 30 nM | 50 nM | 400 ± 60 nM |  |
